The record followed here is ChEMBL document CHEMBL6134766, “Design, synthesis, and evaluation of benzhydrylpiperazine-based novel dual COX-2/5-LOX inhibitors with anti-inflammatory and anti-cancer activity” (RSC Med Chem, 2025).

For orientation: IC50 means the concentration that inhibits the measured activity by half.

Data set [1] has as its system Rattus norvegicus. In words: Anti-inflammatory activity in carrageenan-induced paw edema Wistar rat model assessed as swelling thickness of paw at 20 mg/kg, po measured after 5 hrs by digital vernier caliper (reference value: 8.47 +/- 0.32 millimeter). In kind it is functional. In general terms: Carrageenan injected into the paw causes an acute inflammation.
The test system of data set [2] is Rattus norvegicus. In words: Anti-inflammatory activity in arachidonic acid-induced paw edema Wistar rat model assessed as protection against swelling thickness of paw at 5 mg/kg, po measured after 1 hr by digital vernier caliper (reference value: 0 %). In kind it is functional.
The test system of data set [3] is Rattus norvegicus. Kind of data set: Anti-inflammatory activity in carrageenan-induced paw edema Wistar rat model assessed as swelling thickness of paw at 10 mg/kg, po measured after 3 hrs by digital vernier caliper (reference value: 8.56 +/- 0.45 millimeter). The data set is classed as functional.
Data set [4] in a line: Acute toxicity in female Wistar rat assessed as animal mortality up to 500 mg/kg, po measured for 14 days. The data set is classed as organism-based. Conditions: in vivo, 336 h, time 14 day. In outline:
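Followed OECD 423 guideline in healthy female Wistar rats weighing 200–250 g. Animals were housed at 25 ± 2 °C and 45–60% RH on a 12 h light/dark cycle, with free access to water and food.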

Data set [5] has as its system Rattus norvegicus. Kind of data set: Anti-inflammatory activity in carrageenan-induced paw edema Wistar rat model assessed as swelling thickness of paw at 5 mg/kg, po measured after 2 hrs by digital vernier caliper (reference value: 8.65 +/- 0.53 millimeter). The data set is classed as functional.
Data set [6] deals with Rattus norvegicus. Kind of data set: Anti-inflammatory activity in arachidonic acid-induced paw edema Wistar rat model assessed as swelling thickness of paw at 20 mg/kg, po measured after 1 hr by digital vernier caliper (reference value: 6.51 +/- 0.37 millimeter). In kind it is functional.
Data set [7] relates to Rattus norvegicus. In words: Anti-inflammatory activity in carrageenan-induced paw edema Wistar rat model assessed as decrease in TNF-alpha level in paw tissue at 5 to 20 mg/kg, po measured for 6 hrs by ELISA. In kind it is functional, organism-based. The conditions noted are these: dose 5-20 mg/kg. The method, boiled down: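 Paw tissue taken from carrageenan-edema rats dosed orally at 5, 10 or 20 mg kg−1. Tissue rinsed in PBS pH 7.4, minced, homogenized, filtered and centrifuged at 2000 rpm for 20 min at 4 °C. Supernatant assayed by ELISA for PGE2, IL-6, TNF-α and IL-10. Data as mean ± SD.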

Data set [8] concerns the target T1, Prostaglandin G/H synthase 1 (Ovis aries, UniProt P05979).
T1 sequence (P05979 whole entry): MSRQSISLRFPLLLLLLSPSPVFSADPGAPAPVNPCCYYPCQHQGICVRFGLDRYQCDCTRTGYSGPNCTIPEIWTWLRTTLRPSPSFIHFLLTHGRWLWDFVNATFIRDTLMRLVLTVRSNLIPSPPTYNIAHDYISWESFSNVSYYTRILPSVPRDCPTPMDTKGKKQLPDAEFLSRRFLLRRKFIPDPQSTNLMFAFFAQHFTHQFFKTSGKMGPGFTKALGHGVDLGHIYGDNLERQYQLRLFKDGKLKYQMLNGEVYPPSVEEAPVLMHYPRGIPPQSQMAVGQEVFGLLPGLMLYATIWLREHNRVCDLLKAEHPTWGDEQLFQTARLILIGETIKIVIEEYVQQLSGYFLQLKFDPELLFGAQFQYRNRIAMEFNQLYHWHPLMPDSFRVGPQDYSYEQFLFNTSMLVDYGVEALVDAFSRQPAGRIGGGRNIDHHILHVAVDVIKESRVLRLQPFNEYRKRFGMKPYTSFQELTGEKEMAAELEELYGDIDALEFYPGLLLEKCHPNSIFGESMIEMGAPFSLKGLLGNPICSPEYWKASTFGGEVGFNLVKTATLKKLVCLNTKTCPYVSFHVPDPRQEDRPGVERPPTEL
Kind of data set: Inhibition of ovine COX-1 using arachidonic acid as substrate in presence of hemin by TMPD reagent-based colorimetry.

Data set [9] has as its system Rattus norvegicus. In words: Anti-inflammatory activity in arachidonic acid-induced paw edema Wistar rat model assessed as swelling thickness of paw at 5 mg/kg, po measured after 1 hr by digital vernier caliper (reference value: 6.51 +/- 0.37 millimeter). The data set is classed as functional.
Data set [10] relates to Rattus norvegicus. Kind of data set: Analgesic activity in acetic acid-induced pain Wistar rat model assessed as number of writhing at 20 mg/kg, po pretreated for 30 mins followed by acetic acid treatment measured for 30 mins by writhing test (reference value: 40.33 +/- 3.01). Conditions: 0.5 h. In kind it is functional. A general note: An intraperitoneal irritant provokes the stretching counted in writhing tests.

Data set [11] addresses T2, Polyunsaturated fatty acid 5-lipoxygenase (Homo sapiens, UniProt P09917).
T2 sequence (P09917 whole entry): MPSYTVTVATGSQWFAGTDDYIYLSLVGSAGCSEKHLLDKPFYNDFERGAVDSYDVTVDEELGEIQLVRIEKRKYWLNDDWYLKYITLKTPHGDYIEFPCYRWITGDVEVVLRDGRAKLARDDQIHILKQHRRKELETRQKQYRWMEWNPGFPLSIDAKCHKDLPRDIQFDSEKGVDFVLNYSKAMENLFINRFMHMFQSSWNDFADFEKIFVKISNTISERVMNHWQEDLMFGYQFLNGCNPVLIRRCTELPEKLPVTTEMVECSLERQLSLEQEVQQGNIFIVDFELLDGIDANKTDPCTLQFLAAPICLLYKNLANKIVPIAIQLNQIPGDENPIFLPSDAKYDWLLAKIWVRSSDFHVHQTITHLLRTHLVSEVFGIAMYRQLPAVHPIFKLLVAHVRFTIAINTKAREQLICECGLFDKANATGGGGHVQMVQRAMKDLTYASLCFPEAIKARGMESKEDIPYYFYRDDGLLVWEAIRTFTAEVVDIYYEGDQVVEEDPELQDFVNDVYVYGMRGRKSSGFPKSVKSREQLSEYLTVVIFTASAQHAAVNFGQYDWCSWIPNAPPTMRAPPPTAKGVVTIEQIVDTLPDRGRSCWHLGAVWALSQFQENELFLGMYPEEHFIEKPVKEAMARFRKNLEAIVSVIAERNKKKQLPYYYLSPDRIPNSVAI
In words: Inhibition of 5-LOX (unknown origin) using arachidonic acid as substrate preincubated for 5 mins followed by substrate addition measured after 10 mins by spectrophotometry.

Data set [12] concerns Rattus norvegicus. Kind of data set: Anti-inflammatory activity in carrageenan-induced paw edema Wistar rat model assessed as swelling thickness of paw at 20 mg/kg, po measured after 3 hrs by digital vernier caliper (reference value: 8.56 +/- 0.45 millimeter). The data set is classed as functional.
Data set [13] can be described thus: Toxicity in Wistar rat assessed as change in serum AST level at 20 mg/kg, po. In kind it is organism-based. Conditions: in vivo. In outline:
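Rats dosed orally in 0.3% Na CMC; retro-orbital blood clotted at room temperature, serum separated at 2000 rpm, 20 min, 4 °C; ALT, AST, creatinine and urea by commercial kits; n = 6 per group, mean ± SD; Tukey test after repeated-measures one-way ANOVA.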

For another data set, the system named is Gastric mucosa. In words: Antioxidant activity in gastric mucosal tissue in Wistar rat assessed as increase in SOD level at 20 mg/kg, po. The data set is classed as functional, organism-based. The method, boiled down:
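Gastric tissue from fasted rats (dosed orally once daily for 3 days in 0.3% Na CMC) homogenized in cold PBS pH 7.4, centrifuged 1000 rpm, 10 min, 4 °C; protein by Bradford; SOD measured in supernatant per reported procedure.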

Data set [14] relates to Rattus norvegicus. Kind of data set: Anti-inflammatory activity in carrageenan-induced paw edema Wistar rat model assessed as swelling thickness of paw at 5 mg/kg, po measured after 5 hrs by digital vernier caliper (reference value: 8.47 +/- 0.32 millimeter). In kind it is functional.

Activity calls are given as the source filed them. The calls are words filed in the database; no cut-off is given here.

Take `Clc1ccc(-c2nnc(CN3CCN(C(c4ccccc4)c4ccc(Cl)cc4)CC3)o2)cc1` (stereo not given): the Activity with Rattus norvegicus [1] is 3.24 mm; in the data set with Rattus norvegicus [2] it was 56.12%; with Rattus norvegicus [3] it was 3.47 mm; in [4] it was “Non-toxic”; in the data set on Rattus norvegicus [5], 5.63 mm; in the data set with Rattus norvegicus [6], 1.94 mm. Besides, the Activity was 2.86 mm with Rattus norvegicus [9]; 17.83 with Rattus norvegicus [10]; 3.41 mm with Rattus norvegicus [12]; “Non-toxic” in [13]; 3.98 mm with Rattus norvegicus [14]. The result with Rattus norvegicus [7] and in the data set on Gastric mucosa was Active. The figures for the IC50 in data set [8] and in [11] were 34.1 µM and 7.87 µM, respectively.
On to `O=[N+]([O-])c1ccc(-c2nnc(CN3CCN(C(c4ccccc4)c4ccc(Cl)cc4)CC3)o2)cc1` (stereo not given), for which the Activity in the data set on Rattus norvegicus [1] is 3.96 mm; in the data set on Rattus norvegicus [2], 55.22%; in the data set on Rattus norvegicus [3], 4.41 mm; in data set [4], “Non-toxic”; in the data set on Rattus norvegicus [5], 5.25 mm; with Rattus norvegicus [6], 2.24 mm. The Activity in the data set with Rattus norvegicus [9] is 2.92 mm; in the data set on Rattus norvegicus [10] it was 20.33; in the data set with Rattus norvegicus [12] it was 4.54 mm; in data set [13] it was “Non-toxic”; with Rattus norvegicus [14], 4.22 mm. In addition, the outcome with Rattus norvegicus [7] and in the data set on Gastric mucosa was Active. Moreover, the IC50 in data set [8] was 41.1 µM; in data set [11], 9.16 µM.
